From PubChem BioAssay
ARNT-TACC3 inh: ARNT/TACC3 interaction disruption; inhibition, % at 9.99 µM; hit rate 0.66% among 390,000; AlphaScreen His-ARNT PAS-B/GST-TACC3 binding, luminescence; TACC3 fragment carries E629A point mutation; Q9Y6A5; AID 623870;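 active = mean inhibition of replicates at least 50% and at least half of replicates each reaching 50%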;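 note: 0% = complete ARNT plus TACC3 wells and 100% = ARNT alone without TACC3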
TCR CD3 inh: inhibitors of human TCR-CD3 interaction; TAMRA-labeled TCR probe fluorescence, biochemical; inhibition, % at 9.4 µM; hit rate 0.37% among 360,000; AID 651800; in the data active = inhibition above about 19%;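 note: recombinant mutant TCR 2C K166C tagged with TAMRA read by polarization; 0% = receptor in buffer alone and 100% = receptor with positive control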
HTRA1 inh: blocks human HTRA1 serine peptidase | hit rate 0.5% among 340,000 | recombinant HTRA1, FP-rhodamine activity-based probe, fluorescence polarization | inhibition, % at 5.96 µM | Q92743; in the data active = inhibition above about 36%;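 note: 0% = enzyme with DMSO and 100% = wells lacking enzyme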
Target sequence (Q92743 whole entry, looked up): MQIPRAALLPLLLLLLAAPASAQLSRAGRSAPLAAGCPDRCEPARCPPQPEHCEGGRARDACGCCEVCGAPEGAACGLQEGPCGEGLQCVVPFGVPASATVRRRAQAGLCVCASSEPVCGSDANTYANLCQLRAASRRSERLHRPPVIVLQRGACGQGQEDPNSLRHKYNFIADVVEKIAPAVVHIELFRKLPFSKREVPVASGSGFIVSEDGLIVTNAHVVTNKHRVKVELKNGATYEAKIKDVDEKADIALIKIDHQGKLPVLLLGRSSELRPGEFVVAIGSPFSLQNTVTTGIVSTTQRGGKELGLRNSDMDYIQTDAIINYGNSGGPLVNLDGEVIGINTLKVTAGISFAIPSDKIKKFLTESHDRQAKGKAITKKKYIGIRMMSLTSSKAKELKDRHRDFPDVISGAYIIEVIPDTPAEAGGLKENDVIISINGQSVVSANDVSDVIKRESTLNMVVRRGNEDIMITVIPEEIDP
SIAE primary: blocks human sialic acid acetylesterase; Q9HAT2; SIAE FP-Rh probe binding, fluorescence polarization; inhibition, % at 9.66 µM; hit rate 0.69% among 370,000; AID 1053197;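 active = inhibition above a cutoff: mean of compounds within the control limits plus 3 SD of those, cut at about 17% in these data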;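 note: 0% = plate median of compound wells and 100% = probe without SIAE protein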
mABHD4 FP: ABHD4 (mouse) inhibition, primary FP screen | Q8VD66 | purified mABHD4, FP-Rh probe fluorescence polarization | inhibition, % at 8.92 µM | hit rate 0.54% among 370,000;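 active = inhibition exceeding the mean over every tested compound plus 3 SD, cut at about 30% in these data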;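 note: 0% = plate median of compound wells and 100% = S159A mutant with DMSO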
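Test system: mABHD4 protein | Buffer or medium: HEPES pH 7.0 buffer, 150 mM NaCl, 0.01% Pluronic F-127 | Probe or stimulus: FP-Rh fluorescent activity-based probe, added after compound pre-incubation | Timing: Pre-incubation 45 min, probe exposure 60 min, at 25 °C | Technique: Fluorescence polarization, excitation 525 nm, emission 598 nm, BODIPY TMR filters | Repeats: Single well per compound (singlicate)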
SIAE confirm: confirmation of human SIAE inhibitors | hit rate 13% among 2,300 | SIAE FP-Rh activity-based probe, fluorescence polarization | shares compounds with SIAE primary | AID 1117263 | inhibition, % at 9.66 µM;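 active = mean inhibition of the replicates above the hit cutoff set in the primary screen, cut at about 17% in these data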;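 note: 0% = SIAE with DMSO and probe and 100% = probe without SIAE; inhibitors lower polarization as more probe stays unbound to SIAE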
An asterisk follows results filed as active; . = no result given. This is a sample that favours compounds with a hit; in the whole collection about 1.8% have one here.

SMILES | ARNT-TACC3 inh | TCR CD3 inh | HTRA1 inh | SIAE primary | mABHD4 FP | SIAE confirm
O=[N+]([O-])c1ccc(N2CCN(Cc3ccc4c(c3)OCO4)CC2)nc1 | 7.1 | -8.7 | 3.2 | 23.9* | -4.8 | -0.3
O=C(Cc1ccncc1)NCC[C@@H]1CC[C@H](NC(=O)C2CCC2)[C@@H](CO)O1 | 4.6 | . | . | . | . | .
COc1ccc(NC(=O)Nc2ccc3c(c2)[C@H]2C[C@H](CC(=O)NCc4ccccn4)O[C@@H](CO)[C@H]2O3)cc1 | 2.1 | . | . | . | . | .
O=C(NC1CCCCC1)c1ccc(S(=O)(=O)N2CCCCC2)cc1 | -4.6 | -7.9 | -1.0 | 5.7 | -5.2 | .
C[C@H](CO)N1C[C@H](C)[C@H](CN(C)S(=O)(=O)c2cccc(F)c2)Oc2ncc(C#CC3CC3)cc2C1=O | -3.5 | . | . | . | . | .
c1ccc(-c2nc3ccccn3c2NCc2ccc3c(c2)OCO3)cc1 | 14.5 | -0.2 | 5.9 | -1.5 | 6.2 | .
O=C(NCc1ccc(Cl)cc1)c1cc2ccccn2n1 | . | -8.2 | -3.3 | 53.9* | -1.5 | 3.5
COc1ccc(-c2ccc(/C=C(\NC(=O)c3ccccc3)C(=O)N3CCOCC3)o2)cc1 | 13.5 | -8.1 | 3.7 | 17.1* | 8.9 | -0.7
O=C(COc1ccc2ccccc2c1)Nc1cccc(C(=O)Nc2ccccc2C(=O)O)c1 | -1.5 | 8.6 | -116.5 | -89.3 | -148.9 | .
CC(C)(C)[S@](=O)N1Cc2cc(C(=O)NCCN3CCCCC3)nc(-c3cccc(-c4ccc(C#N)cc4)c3)c2[C@@H]1CCO | 38.9 | . | . | . | . | .
Cc1ccc(OCC(O)CNC2CCCC2)cc1C (configuration not stated) | -0.3 | 3.0 | 1.5 | 8.4 | 3.9 | .
CCCNC(=O)C[C@@H]1CC[C@H]2[C@@H](COc3ccc(NC(=O)Nc4cccc(C)c4)cc3C(=O)N2C)O1 | 0.4 | . | . | . | . | .
COc1ccc(CN2CCN(Cc3c[nH]c4ccccc34)CC2)cc1 | -19.9 | 1.0 | 18.2 | 1.2 | 18.4 | .
O=c1c2c(-c3ccccc3)csc2ncn1/N=C/c1ccc(O)c([N+](=O)[O-])c1 | 8.3 | 4.3 | 0.5 | -0.4 | 0.9 | .
O=C(Cc1csc(NC(=O)c2ccccc2)n1)NO | 17.7 | -6.5 | 6.7 | 22.2* | 12.0 | 15.0
Nc1ccc(C(=O)O)cc1S(=O)(=O)O | -13.4 | -5.6 | 2.0 | 24.7* | 1.6 | -3.1
COc1ccc(-n2nnc3c(=O)n(C/C=C/c4ccccc4)cnc32)cc1 | -9.0 | -6.6 | 0.6 | 20.6* | 4.2 | -3.4
c1ccc([C@H]2CNCCN2CCc2cccc3ccccc23)cc1 | 1.5 | -0.2 | -3.1 | 23.0* | 12.7 | 4.4
Oc1ccc(Br)cc1C=Nc1ccc(Cl)cc1 | . | 14.4 | -1.1 | 6.1 | -1.7 | .
Fc1ccc(-c2csc(NC(=S)Nc3ccccc3)n2)cc1 | -4.9 | 1.2 | -13.6 | 17.1* | -0.8 | 0.2
O=C(COc1coc(CN2CCN(c3ccccc3)CC2)cc1=O)Nc1ccccc1 | -6.7 | -0.2 | 2.0 | 12.5 | 8.4 | .
Nc1ccc(-c2nc3ccc(N)cc3[nH]2)cc1 | -2.5 | -9.0 | 9.9 | 24.8* | 15.3 | 8.3
COC(=O)Cc1cc(=O)[nH]c(Nc2nc3ccccc3o2)n1 | 26.3 | -0.5 | 7.5 | -11.9 | -25.6 | .
Cc1ccc(S(=O)(=O)Nc2c(C)n(C)n(-c3ccccc3)c2=O)cc1C(=O)OC(C)C(=O)N(C)c1ccccc1 (configuration not stated) | 3.1 | 2.8 | -1.9 | 21.2* | 0.8 | 3.4
CC1=CC2C3C(=O)N(c4ccccc4)C(=O)C3C1C(=O)C2(O)C(C)C (configuration not stated) | . | -5.9 | . | 0.1 | 5.5 | .
SMILES | ARNT-TACC3 inh | TCR CD3 inh | HTRA1 inh | SIAE primary | mABHD4 FP | SIAE confirm
Cc1ccc(CC2CC(=O)N(CCc3ccccc3)C2=O)cc1 (configuration not stated) | -4.3 | 3.3 | 4.2 | -6.2 | 2.9 | .
COc1ccc(Nc2ncnc3sc(-c4ccccc4)cc23)cc1OC | -6.0 | -5.8 | -14.1 | 23.4* | 19.2 | 14.7
Cc1nc2ccc(NC(=S)NCCCO)cc2nc1C | 10.9 | 7.5 | 7.9 | 2.4 | 5.9 | .
Cc1ccccc1S(=O)(=O)N1[C@@H](C#N)[C@@H](c2ccc(-c3ccc(F)cc3)cc2)[C@@H]1CO | -9.6 | . | . | . | . | .
NNC(=O)CC1=NNC(=O)C1 | 10.1 | -4.3 | 3.7 | 19.1* | -1.3 | 0.4
C[C@H](CO)N1C[C@H](C)[C@H](CN(C)C(=O)CCC(F)(F)F)OCCCC[C@H](C)Oc2ccc(NC(=O)c3ccncc3)cc2C1=O | -4.3 | . | . | . | . | .
COc1ccc(-n2nnnc2SCC(N)=O)cc1 | 3.7 | -2.2 | 9.2 | 0.2 | 1.5 | .
O=C(C[C@@H]1CC[C@@H]2[C@H](COC[C@@H](O)CN2C(=O)c2ccccn2)O1)N1CCN(c2ccccc2)CC1 | 0.0 | . | . | . | . | .
CCOC(=O)c1[nH]c(C)c(C(=O)N2CCOCC2)c1C | . | -1.0 | 1.3 | 21.7* | -1.5 | 1.8
Cc1cccc(-n2c(O)c(C=Nc3ccc(O)cc3)c3ccccc3c2=O)n1 | -0.7 | 1.7 | -1.0 | 5.6 | 7.0 | .
O=C(C[C@@H]1CC[C@@H]2[C@H](COC[C@H](O)CN2CC2CC2)O1)NCc1ccc(Cl)cc1 | 3.6 | . | . | . | . | .
COc1cc(/C=N/Nc2nc3ccccc3s2)ccc1OC(=O)c1ccccc1F | -4.5 | -0.9 | -2.1 | 21.5* | 4.6 | -11.2
Cc1[nH]c2ccccc2c1/C=N/NC(=S)NC(C)C | 14.3 | -2.3 | 16.7 | 20.0* | 9.6 | 14.2
Cn1nnnc1SCC(=O)Nc1ccc(C(=O)N2CCN(Cc3ccccc3F)CC2)cc1 | -0.5 | 4.5 | -3.5 | 17.7* | 4.8 | 4.7
O=C(NC(=S)Nc1ccc(S(=O)(=O)Nc2nccs2)cc1)c1ccccc1 | -4.0 | 5.7 | -9.0 | 1.3 | 3.8 | .
O=C(Nc1ccncc1)C1CCN(S(=O)(=O)c2cccc(C(F)(F)F)c2)CC1 | 11.9 | 4.1 | 10.9 | 18.2* | 3.5 | -0.1
CC(C)(C)c1cc(NCc2ccccn2)n2ncc(-c3ccc(Cl)cc3)c2n1 | -1.3 | -9.9 | 3.1 | -0.7 | 1.0 | .
COc1cc(OC)cc(C(=O)Oc2ccc(/C=N/Nc3nc4ccccc4s3)cc2OC)c1 | 3.0 | -0.4 | -12.2 | 19.1* | 7.0 | 17.2*
CCCCn1c(CNC(=O)CCC)nc2ccccc21 | -3.8 | 4.7 | 4.8 | 1.5 | 5.2 | .
CCCCN1CNC(=S)N(c2ccc(C(=O)OCC)cc2)C1 | -0.1 | -3.2 | -0.1 | 18.4* | -3.7 | -2.6
Cc1cc(C(=O)Nc2ccc(Nc3ccccc3)cc2)ccc1[N+](=O)[O-] | -4.1 | 6.6 | 12.1 | 19.1* | 11.9 | 19.1*
